For series [1], the system named is Mus musculus. Nature of the series: Hepatotoxicity in mouse assessed as hepatocytes degeneration at 30 mg/kg/day, po dosed for 2 weeks by Harris haematoxylin-eosin staining based […] microscopic analysis relative to control. In kind it is toxicity, organism-based, Hepatocyte. Also on record: route oral. Conditions: 336 h.
The subject of series [2] is Mus musculus. Nature of the series: Hepatotoxicity in mouse assessed as morphological changes in hepatic parenchyma at 30 mg/kg/day, po dosed for 2 weeks by Harris haematoxylin-eosin staining based […] microscopic analysis relative to control. Type of series: toxicity, organism-based. Details: route oral. Conditions: in vivo, 336 h.
The subject of series [3] is Mus musculus. Description: CNS depressant activity in mouse assessed as immobility time at 100 mg/kg, ip measured 60 mins post dose by porsolt's swimming pool test. In kind it is organism-based. Also on record: dose 100 mg/kg, route intraperitoneal. The settings on record: in vivo, 1 h. An outline of the steps: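 Behavioral depression was measured by Porsolt's swim test in albino mice of either sex. Immobility time (s) was recorded 24 h before as the control and again 60 min after treatment. Values are mean ± SEM of six mice, compared with Student's t test.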

Series [4] relates to Mus musculus. Description: Increase in GABA level in mouse brain at 30 mg/kg, po dosed for 7 days by spectrophotometry relative to control. In kind it is functional.
Series [5] has as its system Mus musculus. Description: Neuroprotective activity in acrylamide-intoxicated mouse assessed as reduction in brain malonaldehyde level at 50 mg/kg, ip dosed 3 days/week for 3 weeks administered 10 mins before acrylamide challenge by TBARS detection assay. Type of series: functional, organism-based. Also on record: dose 50 mg/kg. An outline of the steps:
(§1)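 Mice were given acrylamide to induce brain degeneration, with compound administered 10 min before the acrylamide. Brain MDA (lipid peroxidation) and LDH activity were measured against controls. Values are mean ± SEM of six animals, compared with Student's t test.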

Series [6] has as its system Mus musculus. Description: Neurotoxicity in mouse assessed as minimal motor impairment at 300 mg/kg, ip after 0.5 hrs by rotarod test. In kind it is toxicity, organism-based. Conditions: in vivo. Also on record: dose 300 mg/kg, route intraperitoneal. An outline of the steps: (§2)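 Albino mice of either sex (25-30 g) received 30, 100 or 300 mg/kg (n = 6). Neurological deficit was assessed on the rotarod at 0.5 h and 4 h. The value recorded is the minimum dose producing neurotoxicity in half or more of the mice; 300 mg/kg is the maximum dose.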
(In general: In the rotarod test animals must keep their balance on a rotating rod.)

Series [7] concerns Mus musculus. Description: Neuroprotective activity in acrylamide-intoxicated mouse assessed as reduction in brain LDH level at 50 mg/kg, ip dosed 3 days/week for 3 weeks administered 10 mins before acrylamide challenge by spectrophotometry. Type of series: functional, organism-based. Details: dose 50 mg/kg. A digest of the protocol:
as §1

In series [8] the test system is Mus musculus. Nature of the series: Anticonvulsant activity in ip dosed mouse assessed as compound concentration causing protection against subcutaneous pentylenetetrazol-induced seizures in half or more test animals after 4 hrs. Type of series: functional. The settings on record: read-out: MED. An outline of the steps:
(§3)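 Albino mice of either sex (25-30 g), housed under standard conditions with free access to pellet diet and water. Compounds given at 30, 100 and 300 mg/kg (n = 6). MES and scPTZ seizures were read at 0.5 h and 4 h. The value recorded is the minimum dose protecting half or more of the mice; 300 mg/kg is the maximum dose.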

Series [9] relates to Mus musculus. Nature of the series: Anticonvulsant activity in ip dosed mouse assessed as compound concentration causing protection against maximal electroshock-induced seizures in half or more test animals after 0.5 hrs. In kind it is functional. The settings on record: read-out: MED. An outline of the steps: as §3
Series [10] concerns Mus musculus. Description: Anticonvulsant activity in ip dosed mouse assessed as compound concentration causing protection against maximal electroshock-induced seizures in half or more test animals after 4 hrs. Type of series: functional. The settings on record: read-out: MED. A digest of the protocol:
as §3
Background: In the maximal electroshock model the usual endpoint is tonic extension of the hind limbs.

Series [11] deals with Mus musculus. Nature of the series: Anticonvulsant activity in ip dosed mouse assessed as protection against maximal electroshock-induced seizures. In kind it is functional.
Series [12] has as its system Mus musculus. Description: Anticonvulsant activity in ip dosed mouse assessed as compound concentration causing protection against subcutaneous pentylenetetrazol-induced seizures in half or more test animals after 0.5 hrs. In kind it is functional. Conditions: read-out: MED. A digest of the protocol:
as §3

Series [13] deals with Mus musculus. Description: Anticonvulsant activity in ip mouse assessed as protection against subcutaneous pentylenetetrazol-induced seizures. Type of series: functional. A digest of the protocol: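 This is the Phase II quantitation in albino mice of either sex (25-30 g). […] TD50 came from the rotarod test, read 30 min after dosing. The protective index is TD50/ED50.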

The test system of series [14] is Mus musculus. Description: Neurotoxicity in mouse assessed as minimal motor impairment at 300 mg/kg, ip after 4 hrs by rotarod test. Conditions: in vivo. Also on record: dose 300 mg/kg, route intraperitoneal. Type of series: toxicity, organism-based. An outline of the steps:
as §2

Series [15] is described as follows: Neurotoxicity in ip dosed mouse after 30 mins by rotarod test. In kind it is toxicity, organism-based. The settings on record: in vivo.
Series [16] is filed under the species Mus musculus. Nature of the series: Protective index, ratio of TD50 for mouse to ED50 for anticonvulsant activity in mouse by maximal electroshock-seizure test. In kind it is functional.
Series [17] has as its system Mus musculus. Description: Protective index, ratio of TD50 for mouse to ED50 for anticonvulsant activity in mouse by subcutaneous pentylenetetrazol-induced seizure test. Type of series: functional.
Series [18] relates to Mus musculus. Description: Hepatotoxicity in mouse assessed as effect on SGOT level at 30 mg/kg, po after 2 weeks relative to control. In kind it is toxicity, organism-based. Details: dose 30 mg/kg, route oral. Conditions: in vivo, 336 h. An outline of the steps: (§4)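 Serum SGOT, SGPT, alkaline phosphatase, total albumin and total protein were measured in treated mice against controls (n = 6). Data were analysed by ANOVA followed by Student's t test.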

Series [19] has as its system Mus musculus. Description: Hepatotoxicity in mouse assessed as effect on SGPT level at 30 mg/kg/day, po dosed for 2 weeks relative to control. Type of series: toxicity, organism-based. Details: route oral. Conditions: in vivo, 336 h. An outline of the steps:
as §4

Series [20] concerns Mus musculus. Description: Hepatotoxicity in mouse assessed as effect on alkaline phosphatase level at 30 mg/kg/day, po dosed for 2 weeks relative to control. In kind it is toxicity, organism-based. Details: route oral. Conditions: in vivo, 336 h. An outline of the steps: as §4
For series [21], the system named is Mus musculus. Description: Hepatotoxicity in mouse assessed as effect on total albumin level at 30 mg/kg/day, po dosed for 2 weeks relative to control. In kind it is toxicity, organism-based. Details: route oral. The settings on record: in vivo, 336 h. A digest of the protocol: as §4
Series [22] concerns Mus musculus. Description: Hepatotoxicity in mouse assessed as effect on total protein level at 30 mg/kg/day, po dosed for 2 weeks relative to control. In kind it is toxicity, organism-based. Details: route oral. The settings on record: in vivo, 336 h. An outline of the steps:
as §4

Series [23] concerns Mus musculus. Description: Hepatotoxicity in mouse assessed as liver necrosis at 30 mg/kg/day, po dosed for 2 weeks by Harris haematoxylin-eosin staining based […] microscopic analysis relative to control. Type of series: toxicity, organism-based. Details: route oral. Conditions: in vivo, 336 h.
Series [24] concerns Mus musculus. Description: Hepatotoxicity in mouse assessed as hepatic inflammation at 30 mg/kg/day, po dosed for 2 weeks by Harris haematoxylin-eosin staining based […] microscopic analysis relative to control. Type of series: toxicity, organism-based. Also on record: route oral. The settings on record: in vivo, 336 h.

The record followed here is ChEMBL document CHEMBL2150955, “Design, synthesis and evaluation of N-(substituted benzothiazol-2-yl)amides as anticonvulsant and neuroprotective” (Eur J Med Chem, 2012).

SMILES strings stand for the structures. Calls of active or inactive are those of the source. The calls are words filed in the database; no cut-off is given here.

As usually defined, the ED50 is the dose that gives a 50% effect, or the effect in half of the subjects. Usually TD50 stands for the dose at which the toxic effect under study appears in half of the subjects. A lower TD50 goes with greater toxicity.

With `COc1ccc2nc(NC(=O)CCC(=O)c3ccccc3)sc2c1`, the Activity result in the series on Mus musculus [1], in the series with Mus musculus [2], in the series on Mus musculus [6], with Mus musculus [14], in the series with Mus musculus [18] and with Mus musculus [19] was “Non-toxic” throughout. For the same compound, the Activity entry with Mus musculus [20], with Mus musculus [21], with Mus musculus [22], in the series with Mus musculus [23] and in the series with Mus musculus [24] was “Non-toxic” throughout. In addition, the Time in the series with Mus musculus [3] is listed as 135.6 s. Further, the “fold change (FC)” value in the series on Mus musculus [4] was found to be 1.8. Moreover, the outcome in the series on Mus musculus [5] and with Mus musculus [7] was Active. Besides, the minimal effective dose in the series on Mus musculus [8] stood at 100 mg/kg; in the series on Mus musculus [9], 30 mg/kg; in the series with Mus musculus [10], 30 mg/kg; in the series on Mus musculus [12], 100 mg/kg. Moreover, the ED50 came out at 41 mg/kg with Mus musculus [11] and 85.2 mg/kg in the series on Mus musculus [13]. For the same compound, the TD50 at 0.5 h in series [15] came out at 348 mg/kg. Also, the “Ratio TD50/ED50” value in the series filed under Mus musculus [16] is listed as 8.4; with Mus musculus [17], 4.
